# Measurements published in ChEMBL document CHEMBL1129397, “Synthesis and biological activity of aromatic amino acid phosphoramidates of 5-fluoro-2'-deoxyuridine and 1-beta-arabinofuranosylcytosine: evidence of phosphoramidase activity” (J Med Chem, 1996).
# Experiments:
# CCRF-CEM = assay: In vitro cytotoxicity of compounds were determined on Inhibition of human leukemia cell line(CCRF-CEM).; format: functional, cell-based
# Procedure, shortened: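 CCRF-CEM cells, or a CEM-TK⁻ variant with less than 1% of wild-type thymidine kinase activity, were grown in RPMI 1640 with 20% heat-inactivated FBS, penicillin, streptomycin and 0.5% human IL-2. Cells were cultured with or without compound for 48 h at 37 °C in 5% CO2. Proliferation and viability were then counted by trypan blue dye exclusion.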
# L1210 = assay: In vitro cytotoxicity of compounds were determined on murine leukemia cell line (L1210).; format: functional, cell-based; details: Mus musculus
# Procedure, shortened: (§1)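 Cells were cultured with or without compound for 48 h at 37 °C in a 5% CO2–95% air atmosphere. Portions were then counted for proliferation and viability by trypan blue dye exclusion. IC50 was taken from the remaining viable cell number.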
# L929 = assay: In vitro cytotoxicity of compounds were determined on mouse fibroblast (L929 TK-).; format: functional, cell-based; procedure, shortened: as §1
# Thymidylate synthase [1] = biological target: T1, Thymidylate synthase (Mus musculus, UniProt P07607); assay: Inhibition of cellular thymidylate synthase activity of mouse fibroblast (L929 TK-) in intact cells.; format: cell-based
# Thymidylate synthase [2] = biological target: T1, Thymidylate synthase; assay: Inhibition of cellular thymidylate synthase activity of mouse fibroblast (L929 TK-) in permeabilised cells.; format: cell-based
# Procedure, shortened: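 L929 TK⁻ cells were permeabilized with high-molecular-weight dextran sulfate. Intracellular thymidylate synthase activity was then measured in situ by tritium release, and IC50 values were determined.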
# Thymidylate synthase [3] = biological target: T1, Thymidylate synthase; assay: Inhibition of cellular thymidylate synthase activity of murine leukemia cell line (L1210) in intact cells.; format: cell-based
# Thymidylate synthase [4] = biological target: T1, Thymidylate synthase; assay: Inhibition of cellular thymidylate synthase activity of murine leukemia cell line (L1210) in permeabilised cells.; format: cell-based
# CEM-TK(-) = assay: In vitro cytotoxicity of compounds were determined on Inhibition of human leukemia cell line (CEM-TK)
# Thymidylate synthase [5] = biological target: T1, Thymidylate synthase; assay: Inhibition of cellular thymidylate synthase activity of mouse fibroblast (L929 TK-) in permeabilised cells; format: cell-based
# CEM-TK(-) (Homo sapiens) = assay: In vitro cytotoxicity of compounds were determined on human leukemia cells (CEM-TK-).
# L929 TK- (Mus musculus) = assay: In vitro cytotoxicity of compounds were determined on murine fibroblast cell line (L929 TK-) in.
# T1 sequence (P07607 whole entry): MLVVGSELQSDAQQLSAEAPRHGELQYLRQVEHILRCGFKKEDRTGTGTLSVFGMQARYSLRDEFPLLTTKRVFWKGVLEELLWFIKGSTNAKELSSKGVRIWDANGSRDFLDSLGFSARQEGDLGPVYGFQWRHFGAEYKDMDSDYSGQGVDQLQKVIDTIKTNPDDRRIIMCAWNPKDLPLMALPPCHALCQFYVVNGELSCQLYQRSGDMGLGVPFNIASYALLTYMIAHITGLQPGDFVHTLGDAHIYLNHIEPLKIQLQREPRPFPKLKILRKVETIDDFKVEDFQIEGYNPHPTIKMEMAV
SMILES,IC50 (CCRF-CEM),IC50 (L1210),IC50 (L929),IC50 (Thymidylate synthase [1]),IC50 (Thymidylate synthase [2]),IC50 (Thymidylate synthase [3]),IC50 (Thymidylate synthase [4]),IC50 (CEM-TK(-)),IC50 (Thymidylate synthase [5]),IC50 (CEM-TK(-) (Homo sapiens)),IC50 (L929 TK- (Mus musculus))
O=c1[nH]c(=O)n([C@H]2C[C@H](O)[C@@H](COP(=O)(O)O)O2)cc1F [5-FLUORODEOXYURIDYLATE],0.0055 µM,0.015 µM,6.8 µM,–,–,–,–,–,–,–,–
O=c1[nH]c(=O)n([C@H]2C[C@H](O)[C@@H](CO)O2)cc1F [FLOXURIDINE],0.002 µM,0.012 µM,7.7 µM,7.3 µM,11 µM,0.043 µM,59 µM,66.3 µM,–,–,–
Nc1ccn([C@@H]2O[C@H](CO)[C@@H](O)[C@@H]2O)c(=O)n1 [CYTARABINE],0.09 µM,–,–,–,–,–,–,–,–,–,–
Nc1ccn([C@@H]2O[C@H](COP(=O)(O)O)[C@@H](O)[C@H]2O)c(=O)n1,0.1 µM,–,–,–,–,–,–,–,–,–,–
COC(=O)[C@@H](NP(=O)(O)OC[C@H]1O[C@@H](n2cc(F)c(=O)[nH]c2=O)C[C@@H]1O)C1C=Nc2ccccc21 (some centres undefined),0.32 µM,0.4 µM,–,0.67 µM,–,12 µM,2.3 µM,–,> 1000 µM,58.1 µM,240 µM
COC(=O)[C@H](Cc1ccccc1)NP(=O)(O)OCC1OC(n2cc(F)c(=O)[nH]c2=O)CC1O (some centres undefined),0.32 µM,0.41 µM,200 µM,> 1000 µM,–,21 µM,5 µM,86.5 µM,1.1 µM,–,–
